C2C12 statin: suppression of simvastatin myotoxicity | rescue of ATP level, % at 7.49 µM | 330,000 compounds, 0.78% hits | C2C12 myotubes + simvastatin, ATP luminescence, 48 h; scaled: DMSO 0, geranylgeraniol control 100;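 active = mean ATP rescue above about 67%, or every replicate alone reaching that limit, limit read from the data, passing the limit was not always enough; inconclusive = no clear call, values can overlap the other calls; inactive = mean under the limit and some replicate under it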;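 also: myotubes were challenged with 10 µM simvastatin during compound exposure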
CAL PDZ FP-1: inhibitors of human CAL PDZ peptide binding; Q9HD26; purified CAL PDZ, TMR-peptide fluorescence polarization, 1 h; inhibition, % at 20 µM; 330,000 compounds, 0.02% hits; AID 504414;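 active = highest replicate inhibition of at least 40%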;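 also: plate controls were DMSO neutral control wells for no effect and unlabeled competitor peptide control wells for full effect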
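Material: tagged CAL PDZ domain; buffer or medium: 25 mM sodium phosphate pH 7.4, 150 mM NaCl, TCEP, IgG, Thesit; compound dosing: single point, 20 µM; schedule: 1 h incubation at room temperature before polarization reading; measured by: FP readout, S and P plane fluorescence; read-out basis: percent inhibition from loss of millipolarization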
CDK5 inh: blocks human CDK5/p35 kinase activity | Recombinant CDK5/p35, ADP-Glo luminescence, 60 min | inhibition, % at 10 µM | 330,000 compounds, 0.01% hits | AID 488839;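 active = highest replicate inhibition of at least 50% and at least 75% of replicates reaching 50%; inconclusive = only one of the two criteria met; inactive = both criteria failed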;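 also: plate controls were DMSO neutral control for no effect and GW8510 at 10 µM for full effect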
Target sequence (Q00535 whole entry, looked up): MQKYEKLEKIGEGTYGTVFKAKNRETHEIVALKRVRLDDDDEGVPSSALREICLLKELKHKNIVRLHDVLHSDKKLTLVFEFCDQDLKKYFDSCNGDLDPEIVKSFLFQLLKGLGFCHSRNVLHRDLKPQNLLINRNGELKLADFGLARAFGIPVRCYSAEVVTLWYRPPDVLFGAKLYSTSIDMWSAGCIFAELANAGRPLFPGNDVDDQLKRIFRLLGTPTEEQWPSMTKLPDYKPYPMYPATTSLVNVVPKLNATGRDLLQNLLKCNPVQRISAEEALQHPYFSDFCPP
Target sequence (Q15078 whole entry, looked up): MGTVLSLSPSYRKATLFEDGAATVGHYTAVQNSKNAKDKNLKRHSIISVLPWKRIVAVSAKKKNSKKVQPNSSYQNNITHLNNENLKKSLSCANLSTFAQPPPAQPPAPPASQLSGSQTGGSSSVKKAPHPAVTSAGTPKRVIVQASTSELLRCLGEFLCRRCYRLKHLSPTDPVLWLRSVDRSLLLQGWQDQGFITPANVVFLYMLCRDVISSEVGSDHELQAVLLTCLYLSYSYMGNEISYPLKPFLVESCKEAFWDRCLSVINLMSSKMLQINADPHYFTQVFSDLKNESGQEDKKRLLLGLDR
dFosB act: mouse delta FosB homodimer activation; P13346; purified delta FosB, TAMRA-CDK5 oligo fluorescence polarization; percent of positive-control signal above neutral wells; activation, % at 25 µM; 340,000 compounds, 0.99% hits; AID 493131;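 active = mean activation above about 17%, with every replicate also reaching it, limit read from the data, passing the limit was not always enough; inconclusive = only one of the two conditions met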
S100A4 MyoIIA: inhibitors of human S100A4 binding to myosin IIA peptide. S100A4/TAMRA-MyoIIA peptide fluorescence polarization. P26447. AID 652163. 360,000 compounds, 0.14% hits. inhibition, % at 10.7 µM;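 active = mean inhibition of at least 70% across replicates, with every replicate also reaching that level; inconclusive = mean inhibition reaches 70% but some replicates fall short; inactive = mean inhibition below 70%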
Target sequence (P26447 whole entry, looked up): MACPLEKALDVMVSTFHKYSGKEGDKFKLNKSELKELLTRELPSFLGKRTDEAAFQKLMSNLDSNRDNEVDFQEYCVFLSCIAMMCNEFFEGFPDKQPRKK
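Test system: S100A4 monomer protein. Medium: HEPES buffer with Ca2+, pH 7.2. Reagent: fluorescent myosin IIA peptide, 5 nM. Compound dosing: single-point compound testing. Timing: 5 min between mix addition and reading. Benchmarks: DMSO neutral and TFP positive wells.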
CAL PDZ FP-2: blocks peptide binding to the human CAL PDZ domain | Q9HD26 | purified CAL PDZ, TMR-peptide fluorescence polarization, 1 h | inhibition, % at 24.9 µM | 300,000 compounds, 0.92% hits | AID 602252;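 active = mean inhibition of at least 30% with at least half of replicates also reaching 30%; inconclusive = no clear call, values can overlap the other calls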;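 also: 0% = DMSO neutral control and 100% = excess unlabeled competitor peptide PRC23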
Numbers without * were called inactive; u = inconclusive; x = no result given. An excerpt weighted towards active compounds, which were near 2% of everything screened.

SMILES | C2C12 statin | CAL PDZ FP-1 | CDK5 inh | dFosB act | S100A4 MyoIIA | CAL PDZ FP-2
Cc1ccc(NC(=O)CN(C)C(=O)COc2cccc3ccc(C)nc23)cc1 | 4 | 0 | 0 | -3 | -4 | 71*
COc1ccc(N(CC(=O)N2CCCCCC2)S(=O)(=O)c2ccc(OC)c(OC)c2)cc1 | 35 | -1 | 1 | -16 | -2 | 51*
Cc1ccc(CNc2ncccc2-c2nc3cc(Cl)ccc3o2)cc1 | 1 | 0 | 1 | -10 | x | x
Nc1cc(=O)[nH]c(SCC(=O)Nc2ccc(N3CCOCC3)cc2)n1 | 3 | -2 | -1 | -13 | 2 | 3
CCOc1ccc(N2CC(C(=O)Nc3cccc(S(=O)(=O)NC4=NCCC4)c3)CC2=O)cc1 (stereo unspecified) | 6 | -5 | 2 | 4 | 0 | 45*
COc1ccc(/C(O)=C2/C(=O)C(=O)N(CCN3CCOCC3)C2c2ccccn2)cc1OC (stereo unspecified) | -10 | -1 | -1 | 0 | x | 1
CCOC(=O)c1sc(NC(=O)C(CC)Sc2nc3ccccc3[nH]2)nc1C (stereo unspecified) | x | -2 | -2 | 5 | x | -1
CCOc1ccc(CN(C)C(=O)c2cc3ccccc3o2)cc1OC | 18 | -3 | 0 | -3 | -5 | -4
COc1ccc(S(=O)(=O)NCc2cccnc2)cc1C(=O)NC1CCCCC1 | 4 | 0 | 1 | -3 | 9 | 4
CCc1ccc(NC(=O)CN(c2cccc(C)c2)S(C)(=O)=O)cc1 | 100* | -2 | 0 | -2 | -5 | x
Cc1nn2c3ccccc3n(Cc3ccccc3)c2nc1=O | 118* | x | 0 | -4 | x | -5
c1ccc(-c2nccc(-c3ccc(-n4cnc5ccccc54)cc3)n2)cc1 | -10 | -2 | 4 | 130* | x | -4
O=C(Nc1ccc(S(=O)(=O)NC2=NCCCCC2)cc1)c1ccc([N+](=O)[O-])s1 | 86* | -2 | 1 | -10 | -3 | -3
CN(C)Cc1cn(CC[C@H]2CC[C@H](NC(=O)Cc3cccnc3)[C@H](CO)O2)nn1 | 6 | x | x | x | 94* | x
COc1cc2nc(N3CCN(c4cc(C)ccc4C)CC3)nc(N)c2cc1OC | -4 | -1 | -1 | 79* | -3 | 1
Nc1nc(SCc2ccccc2)c2ncn(Cc3ccccc3)c2n1 | 3 | -1 | -1 | -6 | 1 | 41*
Cc1ccc(C)c(N2CCN(C(=O)Cn3cccc3)CC2)c1 | -3 | 0 | -1 | -16 | x | -1
COc1ccc(-n2nc(C(=O)NCC(=O)Nc3ccccn3)c3ccccc3c2=O)cc1Cl | -2 | 0 | 1 | 67* | x | 0
COc1cc(OC)c(NC(=O)CCNS(=O)(=O)c2cc(Br)cnc2N)cc1Cl | 94* | -1 | 2 | 0 | x | 13
O=C(COc1ccccc1)N/N=C/c1sc(=O)n(Cc2cccc(C(=O)O)c2)c1Cl | x | -1 | 1 | -5 | -1 | -7
COc1ccc(/C=C/C(=O)c2ccccn2)cc1 | x | 1 | 5 | -1 | -2 | -1
CCC(C)NC(=O)c1ccccc1-c1ccccc1C(=O)NC(C)CC (stereo unspecified) | 3 | 0 | -2 | -5 | -5 | 72*
COc1ccc2nc3oc(C(=O)NCc4cccs4)cc3cc2c1 | 5 | -3 | -2 | 60* | x | 2
C[C@H](CO)N1C[C@H](C)[C@@H](CN(C)CC2CCCCC2)Oc2ccc(NS(=O)(=O)c3ccc(Cl)cc3)cc2CC1=O | 123* | x | x | x | 10 | x
Cc1nc2c(C(=O)N3CCCCC3)cnn2c(C)c1Cc1ccccc1F | x | 1 | 0 | -4 | x | x
SMILES | C2C12 statin | CAL PDZ FP-1 | CDK5 inh | dFosB act | S100A4 MyoIIA | CAL PDZ FP-2
CCOc1ccc(Cc2nnc(SCC(=O)Nc3c(C)cccc3C)[nH]c2=O)cc1 | 8 | -2 | -1 | -1 | -3 | -3
Cn1c(N)c(C(=O)COC(=O)CC2CC3CCC2C3)c(=O)n(C)c1=O (stereo unspecified) | x | 10 | 1 | 1 | -3 | 88*
CNC(=O)OC(C)CNS(=O)(=O)c1ccc(C)cc1 (stereo unspecified) | 19 | -1 | 0 | -7 | x | -3
COCCCNC(=O)Cc1ccc(S(=O)(=O)N2CCOCC2)s1 | 3 | -1 | 1 | 7 | -14 | 43*
CCN1CC2=C(OC(N)=C(C#N)C2c2cccs2)/C(=C\c2cccs2)C1 (stereo unspecified) | -4 | -2 | 2 | -2 | 3 | -2
CNc1c(NS(=O)(=O)c2ccc(F)cc2)c(=O)oc2ccccc12 | -2 | -1 | -2 | 9 | -1 | -1
COc1cccc(-c2ccc([C@H]3[C@@H](CO)N4C(=O)CN(C(=O)C5CC5)C[C@@H]34)cc2)c1 | x | x | x | x | -2 | x
COc1ccc(C(=O)N/C(=C\c2cccs2)c2nc3ccccc3[nH]2)cc1OC | x | x | -6 | 3 | x | -4
CCOC(=O)c1c(NC(=O)CN2CCC(C)CC2)sc(C)c1C | 0 | 11 | -1 | 8 | -11 | 45*
Cc1c(/C=N/n2cnnc2)c2ccccc2n1CCOc1ccc(Cl)cc1 | 0 | -2 | 2 | 5 | x | x
CCOc1ccccc1C(=O)N[C@H](C(=O)OCc1csc(CC(=O)Nc2ccc(C)cc2)n1)C(C)C | -11 | -1 | 0 | -3 | 9 | -3
C[C@H]1CN([C@@H](C)CO)C(=O)c2cc(N(C)C)ccc2O[C@@H]1CN(C)Cc1ccc(C(=O)Nc2ccccc2N)cc1 | 81* | x | x | x | 4 | x
CSc1nc(NC(C)=O)nc(C)c1Cl | 147* | -1 | -1 | -9 | x | -3
O=C(CSc1nnc(-c2ccccc2O)o1)N1CCc2ccccc2C1 | -26 | -1 | 3 | -8 | x | -4
C[C@H]1CN([C@@H](C)CO)C(=O)Cc2cc(NC(=O)CCCCCC(=O)Nc3ccccc3N)ccc2O[C@@H]1CN(C)Cc1ccc(Cl)c(Cl)c1 | 124* | x | x | x | 0 | x
CC1CC(C)CN(C(=O)CCn2c(=O)oc3ccccc32)C1 (stereo unspecified) | 0 | 14 | 0 | -3 | -7 | 45*
O=C(Nc1ccc(F)cc1F)C1CC(=O)N(Cc2ccccc2)C1 (stereo unspecified) | -1 | -3 | 0 | 0 | -7 | 5
